UBC13 polyUb: blocks human UBC13 polyubiquitin chain formation; TR-FRET; inhibition, % at 20 µM; hit rate 0.47% among 330,000; AID 485273; in the data active means inhibition above about 45%, passing the limit was not always enough
Apaf1 inhib: human Apaf-1 inhibition. O14727. reconstituted apoptosome caspase-3 activity, DEVD-Rh110 fluorescence. inhibition, % at 20 µM. hit rate 0.71% among 330,000. AID 489030; active means inhibition of at least 40% at 20 µM
Target sequence (O14727 whole entry, looked up): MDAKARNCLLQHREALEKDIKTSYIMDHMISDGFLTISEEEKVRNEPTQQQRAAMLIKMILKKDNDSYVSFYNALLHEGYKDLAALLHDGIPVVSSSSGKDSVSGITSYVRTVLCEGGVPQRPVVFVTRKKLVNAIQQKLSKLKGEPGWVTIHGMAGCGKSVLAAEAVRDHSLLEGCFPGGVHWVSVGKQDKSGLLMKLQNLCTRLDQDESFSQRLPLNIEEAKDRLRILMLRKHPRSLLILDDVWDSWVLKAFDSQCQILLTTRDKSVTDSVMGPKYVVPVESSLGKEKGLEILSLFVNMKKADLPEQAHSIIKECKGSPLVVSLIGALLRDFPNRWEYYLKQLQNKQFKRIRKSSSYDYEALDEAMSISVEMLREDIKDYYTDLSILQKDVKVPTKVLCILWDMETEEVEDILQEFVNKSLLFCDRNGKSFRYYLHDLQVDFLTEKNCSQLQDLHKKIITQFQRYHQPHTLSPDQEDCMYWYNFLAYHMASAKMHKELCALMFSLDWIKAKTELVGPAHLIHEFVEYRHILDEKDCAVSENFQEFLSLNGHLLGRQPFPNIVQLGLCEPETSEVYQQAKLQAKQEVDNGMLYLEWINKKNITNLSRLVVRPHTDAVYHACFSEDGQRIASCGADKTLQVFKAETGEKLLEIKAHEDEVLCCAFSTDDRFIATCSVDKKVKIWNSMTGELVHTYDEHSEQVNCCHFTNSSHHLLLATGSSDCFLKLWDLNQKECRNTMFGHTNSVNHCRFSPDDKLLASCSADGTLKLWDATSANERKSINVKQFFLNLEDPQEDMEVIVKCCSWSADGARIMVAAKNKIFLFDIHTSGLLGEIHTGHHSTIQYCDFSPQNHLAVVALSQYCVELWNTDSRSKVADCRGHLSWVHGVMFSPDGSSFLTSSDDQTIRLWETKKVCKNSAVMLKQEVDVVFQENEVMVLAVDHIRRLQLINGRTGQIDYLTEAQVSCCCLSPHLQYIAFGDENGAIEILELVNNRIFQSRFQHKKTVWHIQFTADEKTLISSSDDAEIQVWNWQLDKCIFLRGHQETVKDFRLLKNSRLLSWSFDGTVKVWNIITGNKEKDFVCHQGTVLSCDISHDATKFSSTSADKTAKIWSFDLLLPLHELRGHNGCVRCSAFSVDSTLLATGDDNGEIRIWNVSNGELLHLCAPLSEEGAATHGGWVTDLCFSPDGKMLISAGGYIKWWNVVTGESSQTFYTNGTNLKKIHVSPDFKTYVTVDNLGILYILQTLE
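Medium: Hepes buffer, pH 7.5 / System: biochemical Apaf-1 apoptosome reconstitution / Measured by: Rh110 fluorescence, excitation 480 nm, emission 540 nm / Times: compound with Apaf-1, dATP, procaspase-3 30 min, then 50 min reaction, room temperature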
FID counter: fluorescent intercalator displacement, NS3 helicase counter-screen; hit rate 0.17% among 290,000; DNA fluorescent intercalator displacement, fluorescence; inhibition, % at 7.9 µM; AID 1845; in the data active means inhibition above about 37%;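 further: higher means more ethidium bromide displaced from hairpin DNA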
ANO1 block: mouse TMEM16A channel inhibition, primary screen. HEK293 TMEM16A/YFP iodide influx fluorescence, ionomycin. AID 588511. hit rate 1.2% among 310,000. normalized B-score (activity score, 25-100; higher = stronger inhibition) at 10 µM. Q8BHY3;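 active means ratio plate-corrected score three or more library SD toward inhibition, starting fluorescence score within five deviations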;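 further: score derived from kinetic fluorescence span divided by baseline fluorescence per well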
ANO1 activ: activates or potentiates the mouse TMEM16A chloride channel; Q8BHY3; HEK293 TMEM16A/YFP-H148Q/I152L, iodide quench fluorescence; hits give low values; B-score at 10 µM; hit rate 0.3% among 340,000; AID 623877;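 active means fluorescence-ratio B-score plate-corrected deviation score at least 3 library SD below zero, with starting fluorescence score within 5 deviations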;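 further: channel opened by trigger with iodide after compound preincubation; score built on the fluorescence ratio of max minus min over baseline; more negative score means more quench and so TMEM16A activation or potentiation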
Apaf-1 inh conf: Apaf-1 inhibition, single-dose confirmed | shares compounds with Apaf1 inhib | reconstituted apoptosome, caspase-3 DEVD-Rh110 fluorescence | AID 504614 | inhibition, % at 20 µM | hit rate 25% among 1,800;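 active means mean inhibition of at least 40% at 20 µM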
Rh110 quench: counter-screen for Apaf-1 inhibitors: fluorescence interference | shares compounds with Apaf1 inhib | 1,800 tested, under 10 active | activation (fluorescence interference), % at 20 µM | AID 504615 | Rh110 fluorescence interference, quenched caspase reaction;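 active means signal rise of 40% or more at 20 µM, treated as a fluorescence artifact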
Fluor interf inh: Apaf-1 inhibitor counter-screen fluorescence artifact | IC50, µM | 460 tested, under 10 active | AID 588538 | fluorescence interference counterscreen, Apaf-1 assay format | shares compounds with Apaf1 inhib; call rule not given here
Of the large screens only hits and unclear results are named; the others gave an inactive call (follow-up assays come after a bar, where shown). Compounds with a hit are over-represented: about 2.4% of the library has one in this group of screens.

C/C(=N\NC(=O)c1nnn(-c2nonc2N)c1CN(C)c1ccccc1)c1cccnc1	none
COc1ccccc1N=Nc1ccc(O)c2ncccc12	Apaf1 inhib 90.0 | Apaf-1 inh conf inactive | Rh110 quench inactive
CCN(CC)CC(=O)Nc1ccc([N+](=O)[O-])cc1	none
Cc1ccc(C(=O)N2CCCN(c3nc4cc5c(cc4cc3C#N)OCO5)CC2)cc1	Apaf1 inhib 67.3 | Apaf-1 inh conf inactive | Rh110 quench inactive
CCN(CC)CCN(C(=O)c1ccc2c(c1)CCCC2)c1nc2ccc(C)cc2s1	Apaf1 inhib 51.5 | Apaf-1 inh conf inactive | Rh110 quench inactive
CC1=NN(Cc2ccccc2)C(=O)C1	Apaf1 inhib 64.9 | Apaf-1 inh conf inactive | Rh110 quench inactive
Oc1ccccc1/C=N/Nc1cc(N2CCCC2)nc(N2CCCC2)n1	Apaf1 inhib 97.7 | Apaf-1 inh conf 99.8 | Rh110 quench inactive | Fluor interf inh inactive
Cc1cccc(NC(=S)N(C)C)c1C	none
CC1=NN(c2cccc(C(=O)O)c2)C(=O)/C1=C\C=C/c1ccccc1	none (no result: ANO1 block, ANO1 activ)
CCCCNc1c(-c2ccc(OC)c(SC(C)CC)c2)nc2cc(C)ccn12 (stereo not drawn)	Apaf1 inhib 48.9 (no result: FID counter, ANO1 block) | Apaf-1 inh conf inactive | Rh110 quench inactive
CN(CCO)c1nc(N)c2c(N)nc3c(c2c1C#N)CC(=O)N3Cc1cccs1	Apaf1 inhib 77 | Apaf-1 inh conf inactive | Rh110 quench inactive
O=C(CN1CCN(S(=O)(=O)c2ccc(Cl)cc2)CC1)NCc1cccs1	none (no result: FID counter)
COc1ccc(C)cc1Nc1n[n+](C)c(-c2ccc(O)cc2O)s1	none
COc1ccc(CN2CCN(C(c3ccc(F)cc3)c3ccc(F)cc3)CC2)c(OC)c1OC	Apaf1 inhib 47.9 (no result: FID counter) | Apaf-1 inh conf inactive | Rh110 quench inactive
COc1cc(OC)cc(C(=O)NCC2CCCN(C(=O)c3csc(C(C)C)n3)C2)c1 (stereo not drawn)	none
COc1ccc(CN(C)C(=O)CSc2nnc(C3CC3)n2C2CC2)cc1	none (no result: FID counter, ANO1 block)
CC1=NN(c2ccc(C(=O)O)cc2)C(=O)/C1=C\c1ccc(OC(=O)c2cccs2)cc1	Apaf1 inhib 75.3 | Apaf-1 inh conf inactive | Rh110 quench inactive
Oc1[nH]c2c(Cl)cc(Cl)cc2c1N=NC(=S)NCC1CCCO1 (stereo not drawn)	none
O=C(O)c1ccc2c3c(ncnc13)-c1ccccc1C2=O	Apaf1 inhib 44 (no result: ANO1 activ) | Apaf-1 inh conf inactive | Rh110 quench inactive
Cc1ccc(S(=O)(=O)Nc2ccc3c(c2)CC(=O)N([C@H](C)CO)C[C@@H](C)[C@H](CN(C)Cc2ccc(-c4ccccc4)cc2)O3)cc1	Apaf1 inhib 41.0 (no result: FID counter, ANO1 block) | Apaf-1 inh conf inactive | Rh110 quench inactive
CCCN1CCc2c(sc(NC(=O)c3ccc(S(=O)(=O)N(C)c4ccccc4)cc3)c2C(N)=O)C1	none
CN(Cc1ccccc1)C(=O)CN1C(=O)NC(C)(c2ccc(C(C)(C)C)cc2)C1=O (stereo not drawn)	Apaf1 inhib 41.7 | Apaf-1 inh conf inactive | Rh110 quench inactive
Cc1ccc(C)c2[nH]c(=O)c(CN(Cc3cccs3)C(=S)NCc3ccco3)cc12	none
O=C(NC1CCCCC1)N(Cc1nc2ccccc2c(=O)[nH]1)C1CCCCC1	none
CCCCOc1ccc(C2OC34CCCCC3C(C#N)(C#N)C2(C#N)C(=N)O4)cc1 (stereo not drawn)	none
CCN(Cc1ccccc1)C(=O)c1cccc(S(=O)(=O)N2CCN(c3ccc(F)cc3)CC2)c1	Apaf1 inhib 42.1 (no result: FID counter) | Apaf-1 inh conf inactive | Rh110 quench inactive
Cc1ccc(NC(=O)CSc2nc3[nH]ncc3c(=O)[nH]2)c(C)c1	none
CN1c2ccccc2C(C)(C)C12C=Nc1c(cc(N3CCOCC3)c3ccccc13)O2 (stereo not drawn)	Apaf1 inhib 69 (no result: ANO1 block) | Apaf-1 inh conf inactive | Rh110 quench inactive
CCC(C)Sc1ccc(-c2nc3ccc(C)cn3c2NC2CCCCC2)cc1 (stereo not drawn)	Apaf1 inhib 40.9 (no result: FID counter) | Apaf-1 inh conf inactive | Rh110 quench inactive
CCCCCCSc1ccc(-c2nc3cnccn3c2NCCCC)cc1	Apaf1 inhib 55.9 (no result: FID counter, ANO1 block) | Apaf-1 inh conf inactive | Rh110 quench inactive
CCCCCCSc1ccc(-c2nc3ccc(C)cn3c2NCc2ccccc2)cc1OC	Apaf1 inhib 41.5 (no result: FID counter) | Apaf-1 inh conf inactive | Rh110 quench inactive
CCOc1cccc(N(C(=O)C2COc3ccccc3O2)C(C(=O)NC2CCCCC2)c2ccc(O)cc2)c1 (stereo not drawn)	Apaf1 inhib 46.7 | Apaf-1 inh conf inactive | Rh110 quench inactive
Oc1ccc(N=Cc2ccc(-c3cccs3)s2)cc1	Apaf1 inhib 95.8 | Apaf-1 inh conf inactive | Rh110 quench inactive
CC(=O)Nc1ccc(S(=O)(=O)c2c(N)n(CCN3CCOCC3)c3nc4ccccc4nc23)cc1	none
O=C1C(Cl)=C(NCCc2ccccc2)C(=O)c2ccccc21	none (no result: UBC13 polyUb, Apaf1 inhib, FID counter, ANO1 block)
CCOC(=O)c1c(CN2CCOCC2)oc2ccc(OC)cc12	none (no result: ANO1 activ)
Cc1ncc([N+](=O)[O-])n1CCN1C(=O)c2ccccc2C1=O	none
COc1ccc(C(c2c(C)[nH]n(-c3ccccc3)c2=O)c2c(C)[nH]n(-c3ccccc3)c2=O)cc1OC	Apaf1 inhib 97.4 | Apaf-1 inh conf inactive | Rh110 quench inactive
Cc1ccc(-n2nc(C)c3c2OC(N)=C(C#N)C3c2ccoc2)cc1 (stereo not drawn)	Apaf1 inhib 81.0 | Apaf-1 inh conf inactive | Rh110 quench inactive
CCCCN(CCCC)S(=O)(=O)c1ccc(NC(=O)Cc2cccs2)cc1	none
O=C1C2=C(c3ccccc31)[N+](=O)[C@@H]1CCCC[C@@H]1N2[O-]	Apaf1 inhib 75 | Apaf-1 inh conf 66 | Rh110 quench inactive | Fluor interf inh inactive
CCCCCCSc1cc(-c2nc3ccc(C)cn3c2NCCCC)ccc1OC	Apaf1 inhib 46.2 (no result: FID counter, ANO1 block) | Apaf-1 inh conf inactive | Rh110 quench inactive
O=C1CCc2ccc(OCCCCN3CCN(c4cccc(Cl)c4Cl)CC3)cc2N1	Apaf1 inhib 42.6 | Apaf-1 inh conf inactive | Rh110 quench inactive
CC(=O)N(C)c1nc(N)n(-c2ccccc2)n1	none
C[C@H](CO)N1C[C@H](C)[C@@H](CN(C)Cc2ccc(Cl)c(Cl)c2)Oc2c(NC(=O)CCC(F)(F)F)cccc2C1=O	Apaf1 inhib 46.1 (no result: FID counter, ANO1 block) | Apaf-1 inh conf inactive | Rh110 quench inactive
COc1ccc(C(=O)CN2Cc3ccccc3C2=N)cc1	none
COc1ccccc1/C=C/C(=O)N1CCN(S(=O)(=O)c2cc(C)ccc2C)CC1	none (no result: FID counter, ANO1 block)
CC(C)Cn1c(N)c(C(=O)NCC2CCCO2)c2nc3ccccc3nc21 (stereo not drawn)	Apaf1 inhib 65.0 | Apaf-1 inh conf inactive | Rh110 quench inactive
O=C(O)c1ccc(N2C(=O)/C(=C/c3ccc(-c4ccc([N+](=O)[O-])cc4)o3)C=C2c2ccccc2)cc1	Apaf1 inhib 52 | Apaf-1 inh conf inactive | Rh110 quench inactive
CCC1=NN(C(=O)Cc2ccc(OC)c(OC)c2)C(O)(C(F)(F)F)C1 (stereo not drawn)	none

Compound activity as filed in PubChem BioAssay.
